For experiment [1], the system named is L1210. The experiment can be described thus: Concentration required to inhibit proliferation of cultured lymphoid leukemia L1210 cells to 50% growth over 48 hours. Type of experiment: functional, cell-based. Particulars: Mus musculus, L1210, 48 h. The method in brief:
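Cultured lymphoid leukemia L1210 cells were exposed to agent for 48 h. IC50 is the micromolar concentration that holds proliferation to 50% growth.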

For experiment [2], the system named is P388. The experiment can be described thus: Compound was evaluated for antitumor activity against mice implanted with lymphatic leukemia P388 cells (10e6 tumor cells) after intraperitoneal administration of 200 mg/kg per injection (1-5 days). Type of experiment: functional. The settings on record: Mus musculus, P388, ip. A digest of the protocol: (§1)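 Mice implanted ip with 10⁶ lymphocytic leukemia P388 cells; drug given ip on days 1-5. Read-out is % increase in life span (% ILS) versus untreated controls, reported at the highest nontoxic dose tested.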

In experiment [3] the test system is P388. The experiment can be described thus: Compound was evaluated for antitumor activity against mice implanted with lymphatic leukemia P388 cells (10e6 tumor cells) after intraperitoneal administration of 2 mg/kg per injection (1-5 days). Particulars: Mus musculus, P388, ip. Type of experiment: functional. A digest of the protocol: as §1
The test system of experiment [4] is L1210. The experiment can be described thus: Compound was evaluated for antitumor activity against mice implanted with lymphatic leukemia L1210 cells (10e6 tumor cells) after intraperitoneal administration of 200 mg/kg per injection (1-15 days). The settings on record: Mus musculus, L1210, ip.
Another experiment has as its system HEp-2. The experiment can be described thus: Compound's concentration required to inhibit proliferation of cultured HEP-2 cells to 50% growth during 48 hours. It is filed as functional, cell-based. Particulars: Homo sapiens, HEp-2, 48 h.
For experiment [5], the system named is P388. The experiment is described as follows: Compound was evaluated for antitumor activity against mice implanted with lymphatic leukemia P388 cells (10e6 tumor cells) after intraperitoneal administration of 200 mg/kg per injection (highest dose tested). Type of experiment: functional. Particulars: Mus musculus, P388, ip. The method in brief:
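Mice implanted ip with 10⁶ P388 leukemia cells and treated ip on days 1-5. % increase in life span is reported at the highest dose tested.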

Experiment [6] has as its system P388. The experiment is described as follows: Compound was evaluated for antitumor activity against mice implanted with lymphatic leukemia P388 cells (10e6 tumor cells) after intraperitoneal administration of 200 mg/kg per injection. Type of experiment: functional. Particulars: Mus musculus, P388, ip.
The nature of experiment [7]: Compound's concentration required to inhibit proliferation of cultured KB cells to 50% growth during 48 hours. It is filed as functional, cell-based. The settings on record: Homo sapiens.
The subject of experiment [8] is L1210. The experiment is described as follows: Effect on the mitosis of cultured L1210 cells measured in metaphase at 12 hours and 3 uM concentration. Type of experiment: functional, Mus musculus. A digest of the protocol: (§2)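 Cultured L1210 cells were exposed for 12 h to 0, 3, 10, 30, 50 or 100 μM agent. Read-out was the percentage of cells in metaphase.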
The test system of experiment [9] is P388. The experiment is described as follows: Compound was evaluated for antitumor activity against mice implanted with lymphatic leukemia P388 cells (10e6 tumor cells) after intraperitoneal administration of 100 mg/kg per injection (1-5 days). Type of experiment: functional. The settings on record: Mus musculus, P388, ip. A digest of the protocol:
as §1

Experiment [10] has as its system L1210. The experiment is described as follows: Effect on the mitosis of cultured L1210 cells measured in metaphase at 12 hours and 0 uM concentration. Type of experiment: functional, Mus musculus. The method in brief: as §2
In experiment [11] the test system is L1210. The experiment can be described thus: Effect on the mitosis of cultured L1210 cells measured in metaphase at 12 hours and 30 uM concentration. It is filed as functional, Mus musculus. The method in brief:
as §2

Experiment [12] concerns L1210. The experiment can be described thus: Effect on the mitosis of cultured L1210 cells measured in metaphase at 12 hours and 50 uM concentration. It is filed as functional, Mus musculus. The method in brief:
as §2

Experiment [13] concerns L1210. The experiment is described as follows: Effect on the mitosis of cultured L1210 cells measured in metaphase at 12 hours and 10 uM concentration. Type of experiment: functional, Mus musculus. A digest of the protocol:
as §2

The subject of experiment [14] is L1210. The experiment is described as follows: Effect on the mitosis of cultured L1210 cells measured in metaphase at 12 hours and 100 uM concentration. It is filed as functional, Mus musculus. A digest of the protocol:
as §2

Molecules are shown by their SMILES. A value given as a limit tells only on which side of the number the result lay.

Compound `COc1ccc(/C(=N/O)C(C)N)cc1` (stereo unspecified) had a half-inhibitory concentration (IC50) in the experiment with L1210 [1] greater than 100 µM.
The same measure, in the same setting: then `CCOC(=O)Nc1cc(N[C@@H](C)/C(=N\O)c2ccc(O)cc2)c([N+](=O)[O-])c(N)n1`, with 26 µM; and `CCOC(=O)Nc1cc(NC(C)C(O)Cc2ccccc2)c([N+](=O)[O-])c(N)n1` (stereo unspecified), with 53 µM.
Regarding `CCOC(=O)Nc1cc(NC(C)C(=O)Cc2ccccc2)c([N+](=O)[O-])c(N)n1` (stereo unspecified), inhibition in the experiment on L1210 [1] was half-maximal at 10 µM (IC50). Further, in the experiment with P388 [2], the increase in lifespan (ILS) at 200 mg/kg is 10%.
As to `CC[C@]1(O)C[C@H]2CN(CCc3c([nH]c4ccccc34)[C@@](C(=O)OC)(c3cc4c(cc3OC)N(C=O)[C@H]3[C@@](O)(C(=O)OC)[C@H](OC(C)=O)[C@]5(CC)C=CCN6CC[C@]43[C@@H]65)C2)C1` [VINCRISTINE], the ILS at 2 mg/kg with P388 [3] amounted to 85%.
`CCOC(=O)Nc1cc(N[C@H](C)[C@@H](O)c2ccc(O)cc2)c(N)c(N)n1` gave an IC50 in the experiment on L1210 [1] of 51 µM. The compound further returned an ILS at 200 mg/kg in the experiment with P388 [2] of 0%.
In turn, `CCOC(=O)Nc1cc(NN(C)C(=N)c2ccccc2)c([N+](=O)[O-])c(N)n1` displayed an IC50 with L1210 [1] greater than 100 µM.
Consider `CCOC(=O)Nc1cc(NC(c2ccccc2)c2ccccc2)c(N)c(N)n1`, for which, in the experiment with L1210 [4], the ILS at 200 mg/kg stood at 0%. The compound further yielded an IC50 in the experiment with HEp-2 of 0.26 µM.
Turning to `CCCCC(Nc1cc(NC(=O)OCC)nc(N)c1N)C(C)O` (stereo unspecified), the ILS at 200 mg/kg in the experiment with P388 [5] was determined as 45%. In the experiment on L1210 [1], the half-inhibitory concentration (IC50) came out at 1.7 µM.
`CCCCC(Nc1cc(NC(=O)OCC)nc(N)c1[N+](=O)[O-])C(C)=O` (stereo unspecified) gave an IC50 with L1210 [1] of 31 µM.
In the case of `CCOC(=O)Nc1cc(N[C@H](C)[C@@H](O)c2ccc(O)cc2)c([N+](=O)[O-])c(N)n1`, in the experiment with L1210 [1], 23 µM corresponded to half-maximal inhibition (IC50). The compound also gave an ILS at 200 mg/kg in the experiment with P388 [2] of 0%.
For the compound `CCOC(=O)Nc1cc(NC(C)C(O)c2ccc3c(c2)OCO3)c([N+](=O)[O-])c(N)n1` (stereo unspecified), the IC50 in the experiment with L1210 [1] was found to be 21 µM.
As for `CCOC(=O)Nc1cc(NC(/C(=N/O)c2ccccc2)c2ccccc2)c([N+](=O)[O-])c(N)n1` (stereo unspecified), the midpoint of inhibition in the experiment with L1210 [1], the IC50, lay at 45 µM.
As to `CCOC(=O)Nc1cc(N)c([N+](=O)[O-])c(N)n1`, the ILS at 200 mg/kg in the experiment on P388 [6] is 0%. In experiment [7], the IC50 came out at 48 µM.
Regarding `CCOC(=O)Nc1cc(N[C@@H](C)[C@H](O)c2ccccc2)c([N+](=O)[O-])c(N)n1`, 7.8 µM corresponded to half-maximal inhibition in the experiment on L1210 [1] (IC50). This compound also had an ILS at 200 mg/kg with P388 [2] of 53%.
Take `CCOC(=O)Nc1cc(N[C@H](C)[C@@H](O)c2ccccc2)c(N)c(N)n1`: in the experiment with L1210 [1], the concentration for half-maximal inhibition (IC50) was 5.9 µM. For the same compound, the increase in life span (ILS) at 200 mg/kg in the experiment with P388 [2] amounted to 10%.
The compound `CCOC(=O)Nc1cc(NC(CC)C(=O)c2ccccc2)c([N+](=O)[O-])c(N)n1` (stereo unspecified) registered an IC50 in the experiment with L1210 [1] greater than 100 µM.
`CCCCC(O)C(C)Nc1cc(NC(=O)OCC)nc(N)c1N` (stereo unspecified): in the experiment with L1210 [1], the half-inhibitory concentration (IC50) worked out at 18 µM. In the experiment with P388 [2], this compound gave an ILS at 200 mg/kg of 10%.
As to `CCOC(=O)Nc1cc(NC(CC)C(O)c2ccccc2)c([N+](=O)[O-])c(N)n1` (stereo unspecified), in the experiment on L1210 [1], half-maximal inhibition (IC50) required 22 µM.
On the same count and under the same terms, then `CCCCC(O)C(C)Nc1cc(NC(=O)OCC)nc(N)c1[N+](=O)[O-]` (stereo unspecified), with 55 µM.
As to `CCOC(=O)Nc1cc(NC(C)/C(=N/O)c2cccc([N+](=O)[O-])c2)c([N+](=O)[O-])c(N)n1` (stereo unspecified), the Cells in metaphase is reported as 4% in the experiment on L1210 [8]; 2% with L1210 [10]; 2% in the experiment with L1210 [11]; 6% in the experiment on L1210 [12]; 2% in the experiment on L1210 [13]; 1% in the experiment with L1210 [14]. In the experiment with P388 [9], this compound displayed an ILS at 100 mg/kg of 25%. In the experiment on L1210 [1], this compound showed an IC50 of 32 µM.
`CCOC(=O)Nc1cc(N[C@@H](C)C(=O)c2ccc(O)cc2)c([N+](=O)[O-])c(N)n1` displayed a half-inhibitory concentration (IC50) in the experiment on L1210 [1] of 24 µM.
The compound `CCOC(=O)Nc1cc(NCCc2ccccc2)c(N)c(N)n1` registered an IC50 in experiment [7] of 75 µM.
Regarding `CCOC(=O)Nc1cc(NC(C)C(=O)COc2ccccc2)c([N+](=O)[O-])c(N)n1` (stereo unspecified), half-maximal inhibition in the experiment with L1210 [1] (IC50) required 89 µM.
In the experiment with L1210 [1], `CCOC(=O)Nc1cc(N[C@H](C)C(=O)c2ccccc2)c([N+](=O)[O-])c(N)n1` had a concentration for half-maximal inhibition (IC50) of 24 µM. In the experiment on P388 [2], the increase in life span (ILS) at 200 mg/kg turned out to be 0%.
With `CCOC(=O)Nc1cc(NC(C)C(O)COc2ccccc2)c([N+](=O)[O-])c(N)n1` (stereo unspecified), the concentration for half-maximal inhibition (IC50) in the experiment on L1210 [1] amounted to 55 µM.
Same read-out and setting: then `CCCCC(=O)C(C)Nc1cc(NC(=O)OCC)nc(N)c1[N+](=O)[O-]` (stereo unspecified), with 54 µM.
Still for that read-out and setting: then `CCOC(=O)Nc1cc(NC(C)C(O)COc2ccccc2)c(N)c(N)n1` (stereo unspecified), with 21 µM; and `CCCCC(Nc1cc(NC(=O)OCC)nc(N)c1[N+](=O)[O-])C(C)O` (stereo unspecified), with 56 µM; and `CCOC(=O)Nc1cc(NC(C)C(=O)c2ccc3c(c2)OCO3)c([N+](=O)[O-])c(N)n1` (stereo unspecified), with 69 µM.
Compound `CCOC(=O)Nc1cc(NCCc2ccccc2)c([N+](=O)[O-])c(N)n1` came in with an IC50 in experiment [7] greater than 100 µM.
Turning to `CCOC(=O)Nc1cc(N/N=C/c2ccccc2)c(N)c(N)n1`, the ILS at 200 mg/kg in the experiment with P388 [6] worked out at 3%.
With `CCOC(=O)Nc1cc(NC(C)C(=O)c2ccc(O)cc2)c([N+](=O)[O-])c(N)n1` (stereo unspecified), the increase in lifespan (ILS) at 100 mg/kg in the experiment with P388 [9] turned out to be 71%. Also, the IC50 with L1210 [1] came out at 1.2 µM.
In turn, `CCOC(=O)Nc1cc(N[C@H](C)[C@@H](O)c2ccccc2)c([N+](=O)[O-])c(N)n1` yielded a half-inhibitory concentration (IC50) in the experiment on L1210 [1] of 31 µM. Further, the increase in life span (ILS) at 200 mg/kg with P388 [2] is 0%.
Taken in the same sequence, the figures for `CCOC(=O)Nc1cc(N[C@@H](C)[C@H](O)c2ccc(O)cc2)c([N+](=O)[O-])c(N)n1` were 12 µM and 20%.
With `CCOC(=O)Nc1cc(N[C@@H](C)[C@H](O)c2ccc(O)cc2)c(N)c(N)n1`, in the experiment with P388 [9], the increase in life span (ILS) at 100 mg/kg amounted to 58%. In the experiment with L1210 [1], this compound gave an IC50 of 0.62 µM.
For `CCOC(=O)Nc1cc(N[C@@H](C)/C(=N/O)c2ccc(O)cc2)c([N+](=O)[O-])c(N)n1`, half-maximal inhibition with L1210 [1] (IC50) required 6.7 µM. The increase in life span (ILS) at 2 mg/kg in the experiment with P388 [3] is 90%.
`CCOC(=O)Nc1cc(NC(C)C(O)c2ccc(O)cc2)c([N+](=O)[O-])c(N)n1` (stereo unspecified) had an IC50 in the experiment with L1210 [1] of 12 µM.
Still for that read-out and setting: as for `CCOC(=O)Nc1cc(N[C@H](C)C(=O)c2ccc(O)cc2)c([N+](=O)[O-])c(N)n1`, the figure is 44 µM.

As a reminder, the IC50 is the concentration that gives 50% inhibition. A higher IC50 goes with weaker potency in that assay. Usually ILS stands for the gain in survival time of treated over control animals, in per cent. The low end stands for a small benefit in survival, the high end for a large benefit in survival.
